Cneo AK release: causes C. neoformans cell lysis; lysis activity, % at 15 µM; 0.2% of 360,000 active; adenylate kinase release luminescence, 4 h; normalised: neutral wells 0, clomiphene wells 100;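 active = mean lysis activity across replicates of at least 80%, whatever share of replicates individually reach that level; inactive = mean lysis activity below 80%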
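Assay system: Cryptococcus neoformans yeast cells / Dosing: single-point compound dose / Timing: 4 h at 37 °C static, read 1 h later / Measured by: luminescence of released adenylate kinase using an AK detection reagent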
XiGFP reactiv: activators of X-chromosome reactivation in mouse fibroblasts; XiGFP mouse fibroblasts, % GFP-positive cells imaging, 3 d; cells co-treated with 5-aza-dC sensitizer; scaled so ellipticine positive control = 100%; activation, % at 7.58 µM; 0.055% of 360,000 active; AID 743238;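 active = mean normalized replicate activation at least 10% and every replicate at or above 10%; inconclusive = only one of the two criteria met; inactive = mean below 10% and not all replicates reach 10%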;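 note: 0% = median of on-plate neutral control wells and 100% = ellipticine 6 µM median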
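System: XiGFP fibroblasts, SV40-immortalized. Medium: DMEM plus 5-aza-dC sensitizer. Doses: single point. Timing: 3 d treatment, 15 min room-temperature fixation. Control set: ellipticine 6 µM.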
Statin myotox sup: protects C2C12 myotubes from simvastatin toxicity | rescue of ATP level, % at 7.49 µM | 0.78% of 330,000 active | ATP luminescence, 48 h; scaled: DMSO 0, geranylgeraniol control 100;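 active = mean ATP rescue above about 67%, or every replicate alone reaching that limit, limit read from the data, passing the limit was not always enough; inconclusive = no clear call, values can overlap the other calls; inactive = mean under the limit and some replicate under it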;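 note: myotubes were challenged with 10 µM simvastatin during compound exposure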
DENV2 CPE rescue: protects cells from dengue virus 2 cytopathic effect; DENV2-infected cells, cytopathic effect rescue, plate reader; CPE inhibition, % at 9.99 µM; 1.7% of 350,000 active; in the data active = CPE inhibition above about 20%, passing the limit was not always enough; inconclusive = no clear call, values can overlap the other calls; tested in BHK-21 cells;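 note: 0% = median of neutral control wells and 100% = median of positive control wells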
* marks the source's active call; other numbers are inactive results; u = inconclusive; x = no result shown. A selection: hits, their analogues and other compounds. The true share with any hit is near 2.1%.

SMILES | Cneo AK release | XiGFP reactiv | Statin myotox sup | DENV2 CPE rescue
CCCCNC(=O)c1onc(CS(=O)(=O)c2ccccn2)c1C(=O)NCCCC | -4 | 0 | -1 | 40*
O=C1N[C@@H](c2ccccc2)COCc2cn(nn2)CC[C@H]1Cc1ccc(-c2ccccc2)cc1 | x | 0 | x | x
O=C(NCCc1ccccc1)c1ccccc1NC(=O)C1CCCCC1C(=O)O (stereo unspecified) | x | 0 | x | 44*
COc1ccc(C(=O)N2CCC2(C)C(=O)O)cc1F (stereo unspecified) | 0 | 0 | 9 | 79*
C[C@H](CO)N1C[C@H](C)[C@@H](CN(C)S(=O)(=O)c2ccccc2)Oc2ccc(NC(=O)Cc3ccccc3)cc2CC1=O | -1 | 0 | 26 | -3
COc1ccc(CN(C)C[C@@H]2Oc3ccc(NC(=O)C4CC4)cc3C(=O)N([C@@H](C)CO)C[C@H]2C)cc1 | 92* | 0 | 5 | x
C[C@H]1CN([C@@H](C)CO)S(=O)(=O)c2ccc(C#Cc3ccc(F)cc3)cc2O[C@@H]1CN(C)S(=O)(=O)c1cn(C)cn1 | -2 | x | 74* | -7
COc1ccc2c3c(n(C)c2c1)[C@H](CO)N(C(=O)C1CCCCC1)CC31CCN(C(=O)c2ccncc2)CC1 | x | 0 | x | 7
Cc1noc(C)c1S(=O)(=O)Nc1ccc2c(c1)C(=O)N([C@@H](C)CO)C[C@H](C)[C@H](CN(C)Cc1ccc3c(c1)OCO3)OCCCC[C@@H](C)O2 | -1 | 0 | x | 8
S=C1Cc2ccccc2N1 | -2 | 0 | 74* | -9
CCCNC(=O)C[C@H]1CC[C@@H]2[C@@H](COc3ccc(NC(=O)c4cscn4)cc3C(=O)N2C)O1 | -1 | 0 | -4 | 4
COc1cccc(S(=O)(=O)Nc2ccc3c(c2)[C@@H]2C[C@@H](CC(=O)N[C@@H](C)c4ccccc4)O[C@H](CO)[C@@H]2O3)c1 | -5 | 0 | 11 | 4
Cc1ccc(S(=O)(=O)Nc2ccc3c(c2)CC(=O)N([C@H](C)CO)C[C@H](C)[C@H](CN(C)S(=O)(=O)c2ccc(Cl)cc2)O3)cc1 | 1 | 0 | 8 | -7
O=C(C[C@@H]1CC[C@@H]2[C@H](COC[C@@H](O)CN2C(=O)Nc2ccc(Cl)c(Cl)c2)O1)NCc1ccc(Cl)c(Cl)c1 | -2 | 0 | -10 | -20
O=S(=O)(c1ccccc1)N1CC2(C1)[C@@H](c1ccccc1)[C@@H](CO)N2CC1CCCC1 | x | 0 | x | 27*
CCCN1C(=O)C(O)(C/C(C)=N/O)c2ccccc21 (stereo unspecified) | 3 | x | 125* | x
CN(C)CC(=O)N[C@H]1CC[C@H](CCn2cc(C3CCCCC3)nn2)O[C@H]1CO | -2 | 0 | 3 | 41*
COc1ccc2c3c(n(C)c2c1)[C@H](CO)N(Cc1ccncc1)CC31CCN(C(=O)Cc2ccncc2)CC1 | x | 0 | x | 77*
CCNC(=O)C[C@H]1CC[C@H]2[C@@H](COc3ccc(NC(=O)c4ccc(F)c(F)c4)cc3C(=O)N2C)O1 | -1 | 0 | 13 | -9
C/C=C/c1ccc([C@H]2[C@@H](CO)N3C(=O)CN(S(=O)(=O)c4cccc(F)c4)C[C@@H]23)cc1 | x | 0 | x | 43*
CN(Cc1ccccc1)c1ccc(C(CC(N)=O)NC(=O)Cc2cccc3ccccc23)cc1[N+](=O)[O-] (stereo unspecified) | 2 | 0 | 5 | -4
CCCSc1cc(NCCOC(=O)CCC)c([N+](=O)[O-])c2nonc12 | x | 2 | 2 | x
CC(C)NC(=O)N(C)C[C@H]1OCCCC[C@@H](C)Oc2ccc(NC(=O)c3ccccc3)cc2C(=O)N([C@@H](C)CO)C[C@@H]1C | 91* | -1 | x | -6
CC(C)CC1NC(=O)c2cc3ccccc3cc2-n2c1nc1ccc(F)cc1c2=O (stereo unspecified) | -1 | 0 | -16 | 11
O=C(C[C@H]1CC[C@@H]2[C@H](COC[C@H](O)CN2C(=O)Nc2ccc(Cl)cc2)O1)NCCc1ccncc1 | -1 | 0 | 4 | 3
SMILES | Cneo AK release | XiGFP reactiv | Statin myotox sup | DENV2 CPE rescue
CCOC(=O)c1sc(=S)n(-c2ccc(Cl)cc2)c1SC | -1 | x | 105* | x
O=C(O)C/C(=C\c1cccc(NC(=O)c2ccccc2Cl)c1)c1nc2ccccc2s1 | 112* | 0 | 0 | 2
O=C(NCCN1CCCC1)[C@H]1N[C@H]2c3ccc(-c4ccccc4)c(=O)n3C[C@H]2[C@@H]1CO | -3 | 0 | -11 | 85*
CN(C)CCN1CCN(C(c2ccnc3ccccc23)c2nnnn2-c2ccc3c(c2)OCCO3)CC1 (stereo unspecified) | x | 0 | x | 22*
C[C@@H]1CN([C@H](C)CO)C(=O)c2cc(C3=CCCC3)cnc2O[C@@H]1CN(C)C(=O)Nc1ccccc1 | -1 | -1 | 47 | 34*
O=C1N2CCCCC1(Sc1ccccc1)CCC2 (stereo unspecified) | x | 1 | x | 11
C[C@H]1CN([C@@H](C)CO)C(=O)c2cccc(NC(=O)c3cnccn3)c2O[C@H]1CN(C)S(=O)(=O)c1ccc(Cl)cc1 | x | 1 | x | x
Cc1ccccc1S(=O)(=O)N1[C@@H]2Cn3c(cccc3=O)[C@H]1[C@@H](C(=O)N1CCOCC1)[C@@H]2CO | 1 | 0 | 23 | -5
C[C@@H]1CCCCO[C@H](CN(C)C(=O)c2ccncc2)[C@H](C)CN([C@H](C)CO)C(=O)c2cc(N(C)C)ccc2O1 | -1 | 0 | 5 | 16
C[C@H]1CN([C@@H](C)CO)C(=O)c2cc(C#CC3CCCCC3)cnc2O[C@@H]1CN(C)S(=O)(=O)c1cccc(F)c1 | -2 | -1 | 19 | -1
Cc1ccc(S(=O)(=O)N[C@@H]2C=C[C@H](CC(=O)N3CCN(c4ccccc4)CC3)O[C@H]2CO)cc1 | -1 | 1 | -2 | -4
CCOC(=O)C1CCN(C(=O)c2cc3c(-c4ccc(OC)c(OC)c4)nn(C)c3s2)CC1 | 2 | x | 15 | x
O=C(Nc1ccc([N+](=O)[O-])cc1)N1CCc2ccccc2C1 | 1 | 0 | -17 | 23*
Cc1ccc(/C=C2\SC(=S)N(CCCC(=O)Nc3cccc(C(=O)O)c3)C2=O)cc1 | -4 | 0 | -4 | 85*
O=C(c1ccccn1)N1CC2(C1)[C@@H](c1ccccc1)[C@@H](CO)N2C(=O)CC1CC1 | x | 0 | x | 35*
COc1ccc2c3c(n(C)c2c1)[C@@H](CO)N(Cc1ccccc1)CC31CCN(C)CC1 | x | 0 | x | 56*
C[C@@H]1CN([C@@H](C)CO)C(=O)c2cc(NS(=O)(=O)c3ccc(Cl)cc3)ccc2O[C@@H](C)CCCCO[C@@H]1CN(C)C(=O)CCCN(C)C | 2 | 0 | x | 20*
COc1ccc(S(=O)(=O)N(C)C[C@@H]2Oc3ccc(NS(=O)(=O)c4ccc(Cl)cc4)cc3CC(=O)N([C@@H](C)CO)C[C@@H]2C)cc1 | 2 | -1 | 28 | 64*
COc1cccc(OC)c1-c1cnc(NC(C)=O)cn1 | 0 | 0 | 0 | 24*
OC(CSc1c(Cl)cccc1Cl)CN1CCN(c2ccccc2F)CC1 (stereo unspecified) | 0 | x | 172* | x
O=C(CSc1ncn(-c2ccccc2)n1)Nc1ccc2c(c1)OCO2 | 0 | x | 4 | x

Bioassay records as filed in PubChem BioAssay.
